One block for each compound: values may come before it.
Experiments:
human CRBN = details: cited from earlier work
SALL4 and Aiolos = details: cited from earlier work
embryonic models = details: cited from earlier work
[1] = Dissolution study in PBS pH 7.4 under sink conditions; assay type: physicochemical; details: PBS pH 7.4, 37 °C
Procedure, shortened: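 Nanosuspension, coarse suspension or raw powder (1 mg drug each, liquid doses confirmed by HPLC) was added to 100 mL PBS pH 7.4 at 37 °C with magnetic stirring under sink conditions. Samples taken at 1–30 min and 1–8 h were replaced with fresh medium and centrifuged at 15000 rpm for 20 min. Supernatant was assayed by HPLC at 306 nm. At least triplicate, mean ± SD.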

Aqueous solubility study = assay type: physicochemical; details: bidistilled water, 37 °C, 72 h stirring, n = 3
Procedure, shortened: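 Excess drug (raw powder), coarse suspension or nanosuspension stirred in bidistilled water at 37 °C for 72 h. Samples were centrifuged twice at 15,000 rpm for 30 min, and the clear supernatant was diluted. Drug was quantified by HPLC (C18 column; water:ACN:acetic acid […]; 0.7 mL/min; 306 nm) against a linear calibration curve. n = 3, mean ± SD.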

[2] = cited from earlier work; for Dissolution after one minute, coarse suspension / Dissolution after one minute, nanosuspension: 1 min; for Dissolution after one minute, nanosuspension: nanosuspension with Tween 80 as stabilizer
[3] = cited from earlier work

- Drug dissolved at first time point (1 minute) ([1]; 1 min): approximately 22%
- Drug dissolved at end of test (8 hours) ([1]; 8 h): 44%
- Aqueous solubility (Aqueous solubility study): 4.8 ± 0.2 µg/mL
SMILES: Nc1cccc2c1C(=S)N(C1CCC(=O)NC1=O)C2=O (stereo not shown) [MTPOM, 3-monothiopomalidomide]
- Binding to human CRBN (human CRBN): binds to human CRBN
- Degradation of neosubstrates SALL4 and Aiolos (SALL4 and Aiolos): without triggering the subsequent degradation
- Risk of teratogenicity (embryonic models): significantly attenuated risk of teratogenicity

SMILES: COc1ccc2c(c1)c(CC(=O)O)c(C)n2C(=O)c1ccc(Cl)cc1 [indomethacin]
- Dissolution after one minute, coarse suspension [2]: approximately 20%
- Dissolution after 30 minutes, coarse suspension [2]: 40–50%
- Dissolution after one minute, nanosuspension [2]: almost complete dissolution

SMILES: CCC(C)n1ncn(-c2ccc(N3CCN(c4ccc(OCC5COC(Cn6cncn6)(c6ccc(Cl)cc6Cl)O5)cc4)CC3)cc2)c1=O (stereo not shown) [itraconazole]
- Dissolution after one minute, coarse suspension [2]: approximately 20%
- Dissolution after 30 minutes, coarse suspension [2]: 40–50%
- Dissolution after one minute, nanosuspension [2]: almost complete dissolution

SMILES: CC[C@@H]([C@H](C)O)n1ncn(-c2ccc(N3CCN(c4ccc(OC[C@@H]5CO[C@@](Cn6cncn6)(c6ccc(F)cc6F)C5)cc4)CC3)cc2)c1=O [posaconazole]
- Average diameter when nanosized via media milling [3]: 185 nm

From article PMC12644240 (International Journal of Nanomedicine, 2025)
